Reference: ChEMBL document CHEMBL5260818, “Anti-influenza activity of diazaadamantanes combined with monoterpene moieties” (Bioorg Med Chem Lett, 2017)
pIC50: −log10 of the molar value.

Assays:
[1] = tested on: Influenza A virus; assay: Antiviral activity against Influenza A virus A A/California/07/09 (H1N1)pdm09; format: functional, organism-based
[2] = Cytotoxicity against MDCK cells incubated for 48 hrs by MTT assay; format: toxicity, cell-based, Canis lupus familiaris; conditions: dog
Summary of the method: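 Uninfected MDCK cells were exposed to the dissolved compounds for 48 h at 36 °C, 5% CO2. Cells were washed twice with PBS, then given MTT ([…] in PBS) for 1 h. Formazan was dissolved in DMSO and OD read at 535 nm against concentration. Three parallels per concentration, and CC50 was calculated.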

[3] = Selectivity index, ratio of CC50 for cytotoxicity against MDCK cells to IC50 for antiviral activity against Influenza A virus A/Puerto Rico/8/34 (H1N1) infected in MDCK cells assessed as inhibition of viral growth; format: toxicity, cell-based; conditions: dog, read-out: Ratio CC50/IC50
Summary of the method: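 SI is CC50 (MTT, uninfected MDCK, 48 h) divided by IC50 (hemagglutination titre of progeny virus from MDCK cells infected at moi 0.01 after 1 h compound pre-incubation), both from triplicate concentration series.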

[4] = tested on: Influenza A virus; assay: Antiviral activity against Influenza A virus A/Puerto Rico/8/34 (H1N1) infected in MDCK cells assessed as inhibition of viral growth preincubated with cells for 1 hrs followed by compound addition and measured after 24 hrs by TCD titration based assay; format: functional, organism-based
Summary of the method: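 Compounds dissolved in DMSO and diluted in MEM with 1 μg/ml trypsin, then added to MDCK cells for 1 h at 36 °C before infection (moi 0.01). Cultures were kept 24 h at 36 °C, 5% CO2. Supernatant virus progeny was grown in MDCK cells for 48 h, then titred by hemagglutination. Each concentration was run in triplicate, and IC50 was calculated.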

Compound | pIC50 [1] | CC50 at 48 h [2] | selectivity ratio [3] | pIC50 [4]
CC(C)=CCCC(C)CCNC1C2CC3CC(C2)CC1C3 (stereo unspecified) | 4.74 | – | – | –
CC(C)=CCC/C(C)=C\C1N2CC3(C)CN1CC(C)(C2)C3=O (stereo unspecified) | – | 242 µM | 2 | < 4.00
CC(C)=CCCC(C)CC1N2CC3(C)CN1CC(C)(C2)C3=O (stereo unspecified) | – | 178 µM | 3 | 4.18
CC12CN3CC(C)(CN(C1)C3C1=CC(=O)[C@H]3C[C@@H]1C3(C)C)C2=O (stereo partly specified) | – | 907 µM | 8 | 3.95
CC(CCCC(C)(C)O)CC1N2CC3(C)CN1CC(C)(C2)C3=O (stereo unspecified) | – | > 904 µM | 3 | 3.59
CC1=CC[C@@H](CC2N3CC4(C)CN2CC(C)(C3)C4=O)C1(C)C (stereo partly specified) | – | 533 µM | < 2 | < 3.48
CC12CN3CN(C1)CC(C)(C3)C2NCC1=CC[C@H]2C[C@@H]1C2(C)C (stereo partly specified) | – | 196 µM | 3 | 4.19
CC12CN3CC(C)(CN(C1)C3C1=CC[C@H]3C[C@@H]1C3(C)C)C2=O (stereo partly specified) | – | > 1000 µM | – | < 3.00
CC(=O)[C@@H]1C[C@H](CC2N3CC4(C)CN2CC(C)(C3)C4=O)C1(C)C (stereo partly specified) | – | > 943 µM | – | < 3.03
CC12CN3CN(C1)CC(C)(C3)C2N (stereo unspecified) | – | > 1820 µM | > 13 | 3.84
CC(CCCC(C)(C)O)CCNC1C2(C)CN3CN(C2)CC1(C)C3 (stereo unspecified) | – | 979 µM | 7 | 3.87
CC(C)=CCCC(C)CCNC1C2(C)CN3CN(C2)CC1(C)C3 (stereo unspecified) | – | 239 µM | 30 | 5.10
CC(C)=CCC/C(C)=C\CNC1C2(C)CN3CN(C2)CC1(C)C3 (stereo unspecified) | – | > 1040 µM | – | < 2.98
CC(N)C12CC3CC(CC(C3)C1)C2 (stereo unspecified) [RIMANTADINE] | – | – | 8 | 4.38
